Reference: the EternaBench riboswitch data

Test system: MS2 coat protein
Experiment: apparent Kd, MS2 coat protein; higher = weaker binding; RNA-MaP array
Procedure, shortened: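 Apparent Kd was taken as the median of binding curves fitted cluster by cluster. The designed RNAs were made by transcription of sequenced DNA templates on an Illumina sequencing chip and exposed to fluorescently labeled MS2 coat protein (1.5 nM to 3 μM) at room temperature, with or without input ligand, for 0.8–1.5 h at the lowest and 10–20 min at the highest concentrations. Any design measured on fewer than 10 clusters was left out.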

[1] = designed as: ON switch for flavin mononucleotide, no ligand
[2] = ligand present: flavin mononucleotide, designed as: ON switch for flavin mononucleotide
[3] = designed as: OFF switch for tryptophan, no ligand
[4] = ligand present: tryptophan, designed as: OFF switch for tryptophan
[5] = designed as: OFF switch for flavin mononucleotide, no ligand
[6] = ligand present: flavin mononucleotide, designed as: OFF switch for flavin mononucleotide

Row | Sequence | apparent Kd [1] | apparent Kd [2] | apparent Kd [5] | apparent Kd [6] | other results
1 | GCAUAGUAAAAUGAUACCAGAGUCAAAACAGACAUGAGGAUCACCCAUGUGCAUAUACAACUCCCUUGGCAGCAUUAAAACGGGA |  |  |  |  | apparent Kd (designed as: ON switch for theophylline, no ligand): 17.1 nM; apparent Kd (ligand present: theophylline, designed as: ON switch for theophylline): 13 nM
2 | UGAAUACAUGAGGAUCACCCAUGUUACGACCUCACAGGAUAUCAGAUAAAGGCUCUCAUCUGAGAAGGGUGGCUCC | 63.3 nM | 38.8 nM |  |  | 
3 | GGUUCCUCAACGGCCGCCACUUACUGGAUUAGUGGACCUACUUGCAACAUGAGGAUCACCCAUGUAAGGACCGGGUUGCUCCCAA |  |  |  |  | apparent Kd [3]: 68.2 nM; apparent Kd [4]: 79.2 nM
4 | GACAUAUGCUAUGCGCAGGCUACCCUCAGCCGAGGACCGGUACGGCCGCCACUCGUACUACCACAUGAGGAUCACCCAUGUUAUC |  |  |  |  | apparent Kd [3]: 17.2 nM; apparent Kd [4]: 18.2 nM
5 | CGAGUCUUAUAGAAGGUAGACAUGAGGAUCACCCAUGUACUGGCAACGAAUAGUCGUAGUACACCUAAGGAUAUAUGGGAUGAG | 74.7 nM | 52.3 nM |  |  | 
6 | GGGUUACACACAUGAGGAUCACCCAUGUUUGCGUGGGCGGGCAGAAGGAGAACCGGAUUACACUUCUAGGAUAUGCAGAUGAUC | 23.6 nM | 28.2 nM |  |  | 
7 | CACCUUCGUCAAGGAUAUGCGUAAUGUAUAAUCGCAGAAGGUGACGCGAUCUUCAUAACAUGAGGAUCACCCAUGUGGUGAACU |  |  | 436 nM | 312 nM | 
8 | UAUAAGGGUCAGAAGGCAGUGGCGCAGAAUGACUGAGGAUAUGAUAACCGGUAAUUUAACAUGAGGAUCACCCAUGUCUACAAC | 11.7 nM | 10.2 nM |  |  | 
9 | CACGAUCGUGAAGGAUAUCGACAUGAGGAUCACCCAUGUUACUCUUACAUCUAUGGUUCAAGUGCCGAGAAGGUCACAGAGGCA |  |  | 13.8 nM | 18 nM | 
10 | UCCGCGGAGACGGCCGCCACUGAGUGAGAAGUCGUGCUCUAACUACAUGAGGAUCACCCAUGUCCCAGGACCGGGUCGAAGUGUU |  |  |  |  | apparent Kd (designed as: ON switch for tryptophan, no ligand): 214 nM; apparent Kd (ligand present: tryptophan, designed as: ON switch for tryptophan): 103 nM
11 | CGAUUACAUGAGGAUCACCCAUGUCAGGAUAUAAUUUGCACAGCCGGGCAGGCCGUGGUUAGAAGGGACGUACA |  |  | 9.09 nM | 8.75 nM | 
12 | GUGAACGUCAAAGGAUAUGUCGGAACUGCUAGAACAGAAGGUUGGGAAUCGGAUUGGUUGCACAUGAGGAUCACCCAUGUUGAG | 443 nM | 264 nM |  |  | 
13 | GCCAAGCUCUAAGGAUAUGUUCACACCGGUGAGACAGAAGGUAGUAGUGUACUGCACAUGAGGAUCACCCAUGUAAACGGAUAA | 64.2 nM | 14.9 nM |  |  | 
14 | UUAGUGAUACUAGGAUAUAGGUAAGACUCUUAACUAGAAGGAGUAGGGACGAAUACAUGAGGAUCACCCAUGUGAUUCUGGUUG |  |  | 21.6 nM | 26.3 nM | 
15 | ACCGUAUGGGAGAAGGAACUAUGUUAGACAUGAGGAUCACCCAUGUUCCAGAAUGUAGGGCUCAGUUAGGAUAUCCAAUUCAGA |  |  | 11.1 nM | 21.8 nM | 
16 | AUAACUGCAGGAUAUACAGGAACGCCUAGAAGGAUCCUGGAACAUGAGGAUCACCCAUGUAGAAGGGCACGUUU |  |  | 12.3 nM | 14.4 nM | 
17 | GCACUUAUAGCAGGAUAUCUUUAAACACCGAAAGGUAGCGGUACAUGAGGAUCACCCAUGUCAACAGAGAAGGGCUCAUAGUCU | 11.1 nM | 8.63 nM |  |  | 
18 | GCAUUAACAAAGGAUAUGCAUUUCGUCAAUGUAGCAGAAGGUUGUACAUGAGGAUCACCCAUGUGUGAUCGAAC |  |  | 26 nM | 56.6 nM | 
19 | AGACAAAAGGAGAAGGAGGUAAAGAUAUAAAGGUGAAGUAAUGGACAUGAGGAUCACCCAUGUACCUAGGAUAUCCAGGGCGAU |  |  | 26.8 nM | 33.6 nM | 
20 | AAUCGCCGUAAGAAGGCCACAUAAACAUGAGGAUCACCCAUGUACAGGCGACCUUUAUAUAAUGUGGAGGAUAUUAACUGCUUC |  |  | 36.2 nM | 90.5 nM | 
21 | GGGACACAUGAGGAUCACCCAUGUUGAUGACUUUGAGGAUAUUAGCAAAUUCUGGUCCGCUAAGAAGGCAAGGAAG | 18.8 nM | 9.82 nM |  |  | 
22 | UAGCAGUUCACAGGAUAUAGUUUGCGAUAAGUUUAUUUAUGAGAGACAUGAGGAUCACCCAUGUACUAGAAGGGUGAGAAAUAA | 461 nM | 130 nM |  |  | 
23 | GUGCACAUGAGGAUCACCCAUGUCUGUGUAUUCCUGCUACCAGAGGAUAUGGCGUGCGUAGCUUACCAGAAGGCUGGUUGUAUC |  |  | 30 nM | 13.4 nM | 
24 | GGUUUUUCUGUUAGGAUAUUUCAUGACAGGCGAUGAAAGAAGGAACAUGAGGAUCACCCAUGUGUUUGAGAUAA |  |  | 9.57 nM | 10.6 nM | 
25 | AGUCUUCUCGUAAGGAUAUUUAGGAAUUCAUCUCCAAAGAAGGUACAUGAGGAUCACCCAUGUGAAGGGCUUUU |  |  | 12.8 nM | 24.8 nM | 
26 | AGAAUGACAAAAUUGCAACAUGAGGAUCACCCAUGUGAUACAAGAAGGACAAACCGCUCAAGAGUGUAGGAUAUUGUGGAAAUC | 25.6 nM | 19.6 nM |  |  | 
27 | CUCGUUUAAGAGGAUAUUUCGUCCGCUCUCGGGAAAGAAGGCUUGACAUGAGGAUCACCCAUGUAUACGUUGGA |  |  | 9.46 nM | 13.9 nM | 
